# Laboratory results from the RNAGym collection of RNA variant scans (doi:10.1126/science.aae0568).
# Variants at the floor of the assay were thinned out.
# B1: tRNA (parent)
# chain: GUUCCGUUGGCGUAAUGGUAACGCGUCUCCCUCCUAAGGAGAAGACUGCGGGUUCGAGUCCCGUACGGAACG
# Variants of: B1
# Test: yeast fitness relative to wild type (ratio to wild type); higher = fitter; tRNA-Arg(CCU), competitive growth, 37 C, YPD
# Method in brief: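 A pool of Saccharomyces cerevisiae strains, each with a tRNA-Arg(CCU) gene variant at the native genomic locus, was competed in YPD at 37°C for 24 hours across six parallel replicates. The variants had been chemically synthesised at a 3% per-site mutation rate over 69 sites, and gene amplicons before and after competition were read by 100-nucleotide paired-end sequencing. Darwinian fitness relative to wild type rested on changes in genotype frequencies. Genotypes required ≥ 100 starting reads, and estimates < 0.5 were set to 0.5.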
row,Variant,yeast fitness
1,GUUCCGUUGGGGUAAUGGUAACGCGUCUGCCGCCUAAAGAGAAGACUGCGGGCUCGAGUCCCGUACGGAACG [C11G C29G U32G G38A U53C],≤ 0.5
2,GUUCCGUUGCCGUAAUGGUAACGCGUCUCCCUCCUAAGGAGAAGACUGCGGGUUCGAGUCCCGUAGGGAACG [G10C C66G],0.515
3,GGUCCGUUGGCGUAAUGCUAACUCGUUUCCCUCCUAAGGAGAAGACUGCGGGUUCGAGUCCCGAACGGAACG [U2G G18C G23U C27U U64A],≤ 0.5
4,GUUCCGUUGGCGAAAUGGUAACGCGUCUCCCUCGUAAGGAGAAGCCUGCGGGUUCGCGUCCCGUACGGAACG [U13A C34G A45C A57C],≤ 0.5
5,GUUCCGUUGGCGUAAUGGUAACGCGUCUCUCUCCUCAGGAGAAGACUGCGGGUUCGAGUCCCGUCCGGAACG [C30U A36C A65C],0.615
6,GUUCCGUUGGCGUAAUGGCAACGCGUCUCCCUCAUAAGGAGAAGACUGCCGGUUCAAGUCCCGUACGGAACG [U19C C34A G50C G56A],0.55
7,GUUUCGUUGGAGUAAUGGUAACGCGUCUCCCUCCUAAGGAGGAGACUCCGGGUUCGAGUCCCGUUCGGAACG [C4U C11A A42G G48C A65U],0.555
8,GUUCCGUUGGCGUAAUGCUAACGCGUCUCCCUCCUAAGGGGAAGACUGCGGGUUCGAGUCCCGUACGGAACG [G18C A40G],0.64
9,GUUCCGUUGGAGUAAUGGUAACGGGUCUCUUUCCUAAGGAGAAGACUGCGGGUUCGAGUCUCGUACCGAACG [C11A C24G C30U C31U C61U G67C],≤ 0.5
10,GUUCCGUUGGUGUAAAGGUAAAGGGUCUCCCUCCUAAGGAGAAGUCAGCGGGUUCGAGUCCCGUACGGAACG [C11U U16A C22A C24G A45U U47A],≤ 0.5
11,GUUCCGUUGGGGUAAUGGUAACGCGUCUCACUCCAAAGGAGAAGACUGCGGGUUCGAGUCCCGUACGGAACG [C11G C30A U35A],≤ 0.5
12,GUUCCGUUGGCGUAAUGGAAACGCGUCUCCGUCCUAAGGAGAAGACUGCGGGUUCGAGUCCCGUUCGGAACG [U19A C31G A65U],0.582
13,GUUCCGUUGGCGUAAUGGUAACGCGUCUCCCUCCUAACGAGAAGACUGCGGGUUCGAGUCUCGUACGGAACG [G38C C61U],0.646
14,GUUCCGUUGGCGUAAUGGUAACGCCUCCCCCUCCUAAGGAGAAGACUGCGGGUUCGAGUCCCGUACGGGCCG [G25C U28C A69G A70C],≤ 0.5
15,GCUCCGUUGGCGCAAUGGUAACGCGUCUCCCUCCUAAGGAGAAGACUGCGGGUUCGAGUCCCGUACGGAACG [U2C U13C],0.991
16,GUUCCGUUGGCGUAAUGGUAACGCGUCUCCCUCCUAAGGAGCAGACUGCGGGUUCGAGUCCCGUACGGAUCG [A42C A70U],1.02
17,GUUCCGUUGGCGUAAUGGUAACGGGCCUCCUUCCUAAGGAGAAGACUGCGGGUUCGAGUCCCGUACGGAACG [C24G U26C C31U],0.747
18,GUUCCGUUGGCGUAAUGGUAACGCGUCUCCCUGCUAAGGAGAAGACUGCGGGUUCGAGUCCAGUACCGAACG [C33G C62A G67C],≤ 0.5
19,GUUCCGUCGGCGUAAUGGUAACGCGUCUCCCUCCUAAGGAGAAGACUGCGGGUUCGAGUCACGUUCGGAACG [U8C C61A A65U],≤ 0.5

row,Variant,yeast fitness
1,GUUCCGUUGGCGUAAUGGUAACGCGUCUGCAUCCUAAGGAGAACACUGCGGGUUCGAGUCCCGUCCGGAACG [C29G C31A G44C A65C],≤ 0.5
2,GUUCCGUUGGCGUAAUGGUAACGCGUCUCCCUCCUAAGGAAAAGACUGCGGGUUCGAGUGCCGUACAGAACG [G41A C60G G67A],0.534
3,GAUCCGUUGGCAUAAUGGUACCGCGUCUCCCUCCUAAGGAGAAGACUGCGGGUUCGAGUCCCGUACGGAACG [U2A G12A A21C],0.515
4,GUUCCGUUGGCGUAGUGGUAACGCGUCUCCCUCCUAAGGAGAAGACUGUGGGUUCGAGUCCCGUACGGUACG [A15G C49U A69U],0.8
5,GUUCACUUGGGGUAAUGGAAACGCGUCUCCCUCCUAAGGAGAAGACUGAGGGUUCGAGUCCCGUACGGAACG [C5A G6C C11G U19A C49A],0.571
6,GUCCCGUUGGCGUAAUGGUAACGCGUCUCCCUCCUAUGGAGAAGACUGCGGGUUCGAGUCCCGUACGGAACG [U3C A37U],0.806
7,GAUCCGUUGGCGUAAUGGUUACGCGUCUCCCUCCUAAGGAGAAGACUGCGGGUUCGAGUCCCGUACGGAACG [U2A A20U],0.732
8,GUUCCGUUGGCGUAAUGGUAACGCGUCUCCCUCCUUUGGAGAAGACUGCGGGUUCGAGUCCCGUACGGAACG [A36U A37U],0.587
9,GUUCCGUUGGCGUAAUGGUAACGCGUGUCCCUCCUAAGGAGAAGACUGUGGGUUGGAGUCCCGUACGGAACG [C27G C49U C55G],≤ 0.5
10,GUUCCGUUGGCGUAAUGGUAACGCGACUCCCUCCUAAGGAGAAGACUGCGGGUUAGAGUCCCGUACGCAACG [U26A C55A G68C],≤ 0.5
11,GAUCCGUUGGCGUAAUGGGAACGCGUCUCCCUCCUAAGGAGAAGACUGCGGGUUCGAGUCCCGUACGGAUCG [U2A U19G A70U],0.68
12,GUUCCGUUGGCGUAAUCGUAGCGCGUCUCCCUCCUAAGGCGAACACUGCGGGUUCGAGUCACGUACGGAACG [G17C A21G A40C G44C C61A],0.622
13,GUUCCGUUGGCGUAAUGGUGACGCGUCUCCCUCAUAAGGAGUAGACUGCGGGUUCGAAUCCUAUACGGAACG [A20G C34A A42U G58A C62U G63A],0.583
14,GUUCCCUUGGCCUAAUGGUAACGCGUCUACCUCCUAAGGAGAAGACUGCGGGUUCGAGUCCCGUACGGAACG [G6C G12C C29A],≤ 0.5
15,GUACUGUUGGCGUGAUGGUAACGCGUCUCCCUCGUAAGGAGACGACUGCGGGUUCGAGUCCCGUACGGAACG [U3A C5U A14G C34G A43C],≤ 0.5
16,GUUCCAUUGGCGUAAUGCUAACGCGUCUCGCUCAUACGGAGAAGACUGCGGGUUCGAGUCCCGUUCGGAACG [G6A G18C C30G C34A A37C A65U],0.584
17,GUUCCGUUGGCGUAAUGGUAACGCGUCUUCCUCCCAAGGAGAAGACUGCGGGUUCGAGUCCCGUACGGAACG [C29U U35C],0.95
18,GUUCCGUUGGCGUAAUGGUAACGCGUCUUCCUCCUAAGGAGAUGACUGCGGGUUCGAGUCCCGUACGGCACG [C29U A43U A69C],0.735
19,GUUUCGUUGGCGUAAUGGUAACACGUCCCCCUCCUAAGGAGAAGACUGCGGGUUCCAGUCCCGUACGGAACG [C4U G23A U28C G56C],≤ 0.5
